The nature of the data set: Toxicity liver stage against HepG2, at 10uM. It is filed as cell-based. Also noted: test concentration 10 uM, cell line HepG2-A16-CD81EGFP. To be noted: human, HepG2-A16-CD81EGFP cells; read-out: INHIBITION
The method in brief: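 Uninfected HepG2-A16-CD81EGFP cells, 3 × 10^3 per well, 1536-well, plated on prespotted compound at 10 μM final, parasite-free screening media added to match infected plates; puromycin 10 μM positive, DMSO 0.5% negative; run in parallel with 48 h PbLuc assay at 37 °C, 5% CO2; viability by CellTiter-Glo luminescence, normalized to controls.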
As to `Cc1nc(C)c(C(=O)N2CCc3nnc(C4CCCCN4C)n3CC2)o1` (centres undefined), the cytotoxicity at 10 µM is 1.9%.

Turning to `Cc1nc(C)n(CC2CCCN(Cc3ncc(C(C)(C)C)o3)C2)n1` (centres undefined), the cytotoxicity at 10 µM was -5.95%.

Take `FC(F)(F)c1cccc(-c2c[nH]c(C3CCCN3)n2)c1` (centres undefined): the cytotoxicity at 10 µM was -3.25%.

`CN1[C@H](Cn2cncn2)C[C@@H]2CN(C3CCOCC3)CC[C@@H]21`: the cytotoxicity at 10 µM is 4.56%.

Turning to `CN(C)C(=O)CNC(=O)c1ccn(-c2ccc3ccccn23)n1`, the cytotoxicity at 10 µM was 0.74%.

For `O=C(CCNC(=O)NC1CC1)NCc1ccccc1`, the cytotoxicity at 10 µM stood at 8.12%.

Regarding `O=C(CN1CCCCC1Cn1cncn1)NCCc1ccc(F)cc1` (centres undefined), the cytotoxicity at 10 µM is -1.65%.

Regarding `Cc1nc(C)c(CC(=O)Nc2nnc(C3CC3)s2)c(=O)[nH]1`, the cytotoxicity at 10 µM was -11.2%.

`c1cc(C2CN(C3CCCCC3)C2)n[nH]1`: the cytotoxicity at 10 µM came out at 4.18%.

As for `Cc1cc(C)n(CC2CCCN2C(=O)Cc2c(C)noc2C)n1` (centres undefined), the cytotoxicity at 10 µM was -4.05%.

Regarding `CC(C)NC(=O)N1CCC2(CC1)Cc1ccccc1CN(C)C2=O`, the cytotoxicity at 10 µM stood at 5.55%.

On to `CN(Cc1noc2c1CCCC2)C(=O)Cn1c(=O)cnc2ccccc21`, for which the cytotoxicity at 10 µM is -38.9%.

Regarding `O=C(c1cccnc1-n1cccn1)N1CCN(CC2CC2)CC1`, the cytotoxicity at 10 µM is -4.71%.

In the case of `O=S(=O)(NCCn1ccc(-c2ccncc2)n1)C1CC1`, the cytotoxicity at 10 µM worked out at 0.794%.

With `CCc1ccc(-c2cn3c(C(=O)NCC(C)C(=O)NC)csc3n2)cc1` (centres undefined), the cytotoxicity at 10 µM came to 9.21%.

As for `NC(=O)C1CCN(C(=O)Cc2ccc(Cl)c(Cl)c2)CC1`, the cytotoxicity at 10 µM was determined as 5.82%.

As for `COCCc1noc(CN2CCCC2c2c(C)nn(C)c2C)n1` (centres undefined), the cytotoxicity at 10 µM is -5.73%.

For `CC(C)N(C)Cc1noc2c1CN(C(=O)c1cnccn1)CC2`, the cytotoxicity at 10 µM is 4.44%.

Take `CNc1cc(N2CCCC2CNCc2ccco2)ncn1` (centres undefined): the cytotoxicity at 10 µM is -10.4%.

For the molecule `Cc1cc(C(=O)N2CCO[C@H]3[C@H](OCCN(C)C)CC[C@@H]32)c(C)[nH]1`, the cytotoxicity at 10 µM turned out to be 7.07%.

On to `CC(C)OC(=O)N1CCCCC1CCn1cccn1` (centres undefined), for which the cytotoxicity at 10 µM was -1.17%.

Turning to `c1ccc(CN2CCOC3(CCCN(c4nccs4)C3)C2)cc1` (centres undefined), the cytotoxicity at 10 µM amounted to 13.7%.

Consider `O=C1CN(Cc2nnc(-c3ccccc3Br)o2)CCN1`, for which the cytotoxicity at 10 µM worked out at 9.35%.

For the molecule `O=C(c1ccc2c(c1)COC2)N1CCC(Nc2cccnn2)CC1`, the cytotoxicity at 10 µM was -13.1%.

`N#Cc1cccc(CNc2cc(CO)ccc2Cl)c1`: the cytotoxicity at 10 µM stood at 11.5%.

Turning to `CN(C)c1nc2c(c(N3CCC(O)CC3)n1)CN(CC(C)(C)C)CC2`, the cytotoxicity at 10 µM is 7.5%.

`CSc1ccc(C(=O)C2CCCN(C(=O)Cn3cnnn3)C2)cc1` (centres undefined): the cytotoxicity at 10 µM is -1.57%.

In the case of `CCCN1CCCN(C(=O)C(CC)N2CCCC2=O)CC1` (centres undefined), the cytotoxicity at 10 µM was -6.17%.

`CCN1CC[C@@]2(C(=O)Nc3ccccc3)CCN(S(C)(=O)=O)CC[C@@H]12`: the cytotoxicity at 10 µM came to 7.14%.

In the case of `CC1CN(CC2CCCC2)CCN1c1ccc2nncn2n1` (centres undefined), the cytotoxicity at 10 µM worked out at 6.36%.

Consider `O=C(c1ccnnc1)N1C[C@H]2CCC[C@@]2(COCC2CCOCC2)C1`, for which the cytotoxicity at 10 µM is -3.04%.

For `CN(Cc1ccncc1)C(=O)NC1CCCN(c2ncccn2)C1` (centres undefined), the cytotoxicity at 10 µM is -14%.

`CCCC(=O)N(C)C(c1cccc(F)c1)c1ccccn1` (centres undefined): the cytotoxicity at 10 µM was -2.51%.

In the case of `CNC(=O)N1CCc2cc(C(=O)NCC3CC3)c(NC(C)C)nc2CC1`, the cytotoxicity at 10 µM is 2.02%.

In the case of `CCCC(=O)NCC(=O)NC1CC(C)(C)Cc2oc(C)cc21` (centres undefined), the cytotoxicity at 10 µM is -4.32%.

As for `Cc1ccc(S(=O)(=O)NC(=O)CCC(F)(F)F)cc1N(C)C`, the cytotoxicity at 10 µM was -3.79%.

Turning to `Cc1cc(C)n(C2CCCN(C(=O)c3ccc(F)c(F)c3)C2)n1` (centres undefined), the cytotoxicity at 10 µM is -4.91%.

`CCOCC(O)CN1CCN(C(=O)c2ccc(N(C)C)nc2)CC1` (centres undefined): the cytotoxicity at 10 µM is -5.18%.

For the molecule `COc1cc(C)c(C)cc1S(=O)(=O)NCC(O)c1cccn1C` (centres undefined), the cytotoxicity at 10 µM was -6.19%.

For the origin of these results see ChEMBL document CHEMBL4513216, “Probing the Open Global Health Chemical Diversity Library for Multistage-Active Starting Points for Next-Generation Antimalarials” (ACS Infect Dis, 2020).
